# Laboratory results reported in article PMC9233141 (ChemMedChem, 2022).
# Assays:
# ACVR1 = conditions: read-out: ACVR1 Kd; DiscoverX profiling; cited from earlier work
# NLK = conditions: read-out: Kd NLK; DiscoverX KinomeSCAN, prior annotation of PKIS2; cited from earlier work
# [1] = test system: kinases in lysates of SUM159 cells; assay: MIB-MS kinome profiling; type: binding; conditions: 1 μM; for kinases on which activity was detected: threshold 5-fold change
# PKN3 [2] = biological target: T1, PKN3 (Homo sapiens, UniProt Q6P5Z2); assay: split-luciferase binding assay
# T1 sequence (Q6P5Z2 whole entry): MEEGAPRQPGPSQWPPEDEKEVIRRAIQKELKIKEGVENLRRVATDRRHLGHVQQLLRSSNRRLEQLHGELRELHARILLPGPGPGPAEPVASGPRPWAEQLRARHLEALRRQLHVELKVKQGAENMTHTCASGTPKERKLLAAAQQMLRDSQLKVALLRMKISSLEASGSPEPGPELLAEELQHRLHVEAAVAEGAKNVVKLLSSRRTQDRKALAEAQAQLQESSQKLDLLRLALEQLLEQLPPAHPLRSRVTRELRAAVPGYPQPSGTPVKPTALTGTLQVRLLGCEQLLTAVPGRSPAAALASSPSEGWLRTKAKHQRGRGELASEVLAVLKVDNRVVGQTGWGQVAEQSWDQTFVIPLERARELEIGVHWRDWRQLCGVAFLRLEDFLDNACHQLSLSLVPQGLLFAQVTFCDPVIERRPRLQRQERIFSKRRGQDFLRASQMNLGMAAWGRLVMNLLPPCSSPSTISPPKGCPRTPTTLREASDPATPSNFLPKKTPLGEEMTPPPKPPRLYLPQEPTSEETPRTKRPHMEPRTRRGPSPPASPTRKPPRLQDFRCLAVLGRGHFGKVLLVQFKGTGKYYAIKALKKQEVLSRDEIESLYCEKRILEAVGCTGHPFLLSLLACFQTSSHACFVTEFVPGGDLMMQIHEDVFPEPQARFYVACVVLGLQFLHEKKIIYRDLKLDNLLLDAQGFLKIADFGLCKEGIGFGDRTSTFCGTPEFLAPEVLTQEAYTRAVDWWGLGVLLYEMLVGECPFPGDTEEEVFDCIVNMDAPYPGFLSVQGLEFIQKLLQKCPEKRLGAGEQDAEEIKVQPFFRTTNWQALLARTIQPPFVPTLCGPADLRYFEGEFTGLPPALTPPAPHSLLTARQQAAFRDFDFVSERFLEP
# human kinome = conditions: at 1 μM, across the human kinome; cited from earlier work
# GAK [3] = conditions: read-out: GAK activity in cells IC50; GAK NanoBRET; cited from earlier work
# PKN3 [4] = biological target: T1, PKN3; assay: PKN3 NanoBRET in-cell target engagement; type: cell-based
# Procedure, shortened: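 Full-length PKN3 with N-terminal NanoLuc (Gly-Ser-Ser-Gly linker) transiently expressed in HEK-293 cells for 20-30 hr at 37°C/5% CO2. Cells in Opti-MEM at 2 x 10^4/well are equilibrated 2 h with tracer K-5 (1000 nM final) and test compound. NanoBRET substrate and extracellular NanoLuc inhibitor are added, and donor/acceptor luminescence is read. IC50 comes from a variable-slope fit, normalised to controls when needed.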
# GAK [5] = assay: GAK FRET binding; conditions: compared to 14
# GAK [6] = assay: GAK NanoBRET; type: cell-based; conditions: NanoBRET GAK vs PKN3
# [7] = PKN3 IC50, SLCA assay (n=2), 8-point dose response
structure (smiles),measurement,setting,value
COc1cc(Nc2ccnc3ccc(C(F)(F)F)cc23)cc(OC)c1OC [Compound 2],Kd,ACVR1,220 nM
same,Kd,NLK,< 1000 nM
same,kinome profile,[1],narrow spectrum
same,kinases on which activity was detected,[1],GAK and RIPK2
COc1cc2c(Nc3ccc(Br)cc3F)ncnc2cc1OCC1CCN(C)CC1 [Vandetanib],IC50,PKN3 [2]; [7],540 nM
COc1cc2nccc(Oc3ccc(NC(=O)C4(C(=O)Nc5ccc(F)cc5)CC4)cc3)c2cc1OC [Cabozantinib],IC50,PKN3 [2]; [7],42000 nM
COc1cc(Nc2ccnc3cc(-c4ccncc4)ccc23)cc(OC)c1OC [Compound 3],IC50,"PKN3 [2]; PKN3 IC50, SLCA assay",9 nM
same,number of kinases inhibited >90%,human kinome,> 18 kinases
"COc1cc(Nc2ccnc3cc(I)ccc23)cc(OC)c1OC [Compound 16, 7-iodo-N-(3,4,5-trimethoxyphenyl)quinolin-4-amine]",IC50,GAK [3],74 nM
same,IC50,PKN3 [4],1300 nM
same,drop off in activity from cell free SLCA assay to NanoBRET,PKN3 [4]; PKN3,~100 fold
same,decrease in GAK activity,GAK [5],3 fold
same,more potent on GAK than PKN3 in cells,GAK [6],17 fold
same,kinome profile,[1],narrow spectrum
same,kinases on which activity was detected,[1],"PKN3, NLK, GAK, AVCR1 and RIPK2"
COc1cc2c(Nc3ccc(Cl)c(Cl)c3F)ncnc2cc1OC[C@@H]1C[C@@H]2CN(C)C[C@@H]2C1 [Tesevatinib],IC50,PKN3 [2]; [7],240 nM
CNC(=O)CN1CCC(Oc2cc3c(Nc4cccc(Cl)c4F)ncnc3cc2OC)CC1 [Sapitinib],IC50,PKN3 [2]; [7],44000 nM
CS(=O)(=O)CCNCc1ccc(-c2ccc3ncnc(Nc4ccc(OCc5cccc(F)c5)c(Cl)c4)c3c2)o1 [Lapatinib],IC50,PKN3 [2]; [7],5900 nM
same,"PKN3 binding, in words",PKN3 [2]; SLCA assay,moderate activity
